We go through 36 compounds from ChEMBL document CHEMBL4387700, “A novel, potent, and orally bioavailable thiazole HCV NS5A inhibitor for the treatment of hepatitis C virus” (Eur J Med Chem, 2019).

This data set can be described thus: Cytotoxicity against human HuH7 cells assessed as reduction in cell viability by MTS assay. It is filed as cell-based, Huh-7. The method, boiled down:
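Viability of Huh-7 cells was read by MTS assay.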
In general terms: Tetrazolium assays rely on reduction of a dye to a coloured formazan, in cell work by metabolically active cells.
Turning to `CC(C)[C@H](NC(=O)Oc1ccccc1)C(=O)N1CCC[C@H]1c1ncc(-c2ccc(-c3ccc(-c4cnc([C@@H]5CCCN5C(=O)[C@@H](NC(=O)Oc5ccccc5)C(C)C)s4)cc3)cc2)s1`, the CC50 was > 50 µM. Consider `O=C(N[C@H](C(=O)N1CCC[C@H]1c1ncc(-c2ccc(-c3ccc(-c4cnc([C@@H]5CCCN5C(=O)[C@H](NC(=O)N5CCCC5)c5ccccc5)s4)cc3)cc2)s1)c1ccccc1)N1CCCC1`, for which the CC50 is > 50 µM.

`O=C(N[C@H](C(=O)N1CCC[C@H]1c1ncc(-c2ccc(-c3ccc(-c4cnc([C@@H]5CCCN5C(=O)[C@H](NC(=O)N5CCCCC5)c5ccccc5)s4)cc3)cc2)s1)c1ccccc1)N1CCCCC1`: the CC50 was > 50 µM. Then `CC(C)C[C@@H](NC(=O)C1CC1)C(=O)N1CCC[C@H]1c1ncc(-c2ccc(-c3ccc(-c4cnc([C@@H]5CCCN5C(=O)[C@@H](CC(C)C)NC(=O)C5CC5)s4)cc3)cc2)s1`, with > 50 µM; and `CS(=O)(=O)N[C@H](C(=O)N1CCC[C@H]1c1ncc(-c2ccc(-c3ccc(-c4cnc([C@@H]5CCCN5C(=O)[C@H](NS(C)(=O)=O)c5ccccc5)s4)cc3)cc2)s1)c1ccccc1`, with > 50 µM. The result for `O=C(N[C@@H](C(=O)N1CCC[C@H]1c1ncc(-c2ccc(-c3ccc(-c4cnc([C@@H]5CCCN5C(=O)[C@H](NC(=O)c5ccccn5)c5ccccc5)s4)cc3)cc2)s1)c1ccccc1)c1ccccn1` reads > 50 µM. Regarding `O=C(N[C@H](C(=O)N1CCC[C@H]1c1ncc(-c2ccc(-c3ccc(-c4cnc([C@@H]5CCCN5C(=O)[C@H](NC(=O)C5CCCCC5)c5ccccc5)s4)cc3)cc2)s1)c1ccccc1)C1CCCCC1`, the CC50 was > 50 µM. The result for `O=C(CCN1CCCCC1)N[C@@H](C(=O)N1CCC[C@H]1c1ncc(-c2ccc(-c3ccc(-c4cnc([C@@H]5CCCN5C(=O)[C@H](NC(=O)CCN5CCCCC5)c5ccccc5)s4)cc3)cc2)s1)c1ccccc1` reads > 50 µM; that for `CC(C)(C)C(=O)N[C@H](C(=O)N1CCC[C@H]1c1ncc(-c2ccc(-c3ccc(-c4cnc([C@@H]5CCCN5C(=O)[C@H](NC(=O)C(C)(C)C)c5ccccc5)s4)cc3)cc2)s1)c1ccccc1`, > 50 µM; that for `C[C@@H](NC(=O)C1CC1)C(=O)N1CCC[C@H]1c1ncc(-c2ccc(-c3ccc(-c4cnc([C@@H]5CCCN5C(=O)[C@@H](C)NC(=O)C5CC5)s4)cc3)cc2)s1`, > 50 µM.

`CCCCCC(=O)N[C@@H](C(=O)N1CCC[C@H]1c1ncc(-c2ccc(-c3ccc(-c4cnc([C@@H]5CCCN5C(=O)[C@H](NC(=O)CCCCC)c5ccccc5)s4)cc3)cc2)s1)c1ccccc1`: the CC50 is > 50 µM. The result for `O=C(N[C@@H](C(=O)N1CCC[C@H]1c1ncc(-c2ccc(-c3ccc(-c4cnc([C@@H]5CCCN5C(=O)[C@H](NC(=O)c5ccccc5)c5ccccc5)s4)cc3)cc2)s1)c1ccccc1)c1ccccc1` reads > 50 µM; that for `COC(=O)N[C@@H](C(=O)N1CCC[C@H]1c1ncc(-c2ccc(-c3ccc(-c4cnc([C@@H]5CCCN5C(=O)[C@H](NC(=O)OC)c5ccccc5)s4)cc3)cc2)s1)c1ccccc1`, > 50 µM.

As for `CCC(=O)N[C@H](C(=O)N1CCC[C@H]1c1ncc(-c2ccc(-c3ccc(-c4cnc([C@@H]5CCCN5C(=O)[C@H](NC(=O)CC)c5ccccc5)s4)cc3)cc2)s1)c1ccccc1`, the CC50 is > 50 µM. The result for `O=C(CCN1CCOCC1)N[C@@H](C(=O)N1CCC[C@H]1c1ncc(-c2ccc(-c3ccc(-c4cnc([C@@H]5CCCN5C(=O)[C@H](NC(=O)CCN5CCOCC5)c5ccccc5)s4)cc3)cc2)s1)c1ccccc1` reads > 50 µM; that for `O=C(N[C@@H](C(=O)N1CCC[C@H]1c1ncc(-c2ccc(-c3ccc(-c4cnc([C@@H]5CCCN5C(=O)[C@H](NC(=O)c5ccoc5)c5ccccc5)s4)cc3)cc2)s1)c1ccccc1)c1ccoc1`, > 50 µM; that for `CCCC(=O)N[C@H](C(=O)N1CCC[C@H]1c1ncc(-c2ccc(-c3ccc(-c4cnc([C@@H]5CCCN5C(=O)[C@H](NC(=O)CCC)c5ccccc5)s4)cc3)cc2)s1)c1ccccc1`, > 50 µM.

Take `O=C(N[C@@H](C(=O)N1CCC[C@H]1c1ncc(-c2ccc(-c3ccc(-c4cnc([C@@H]5CCCN5C(=O)[C@H](NC(=O)c5cccnc5)c5ccccc5)s4)cc3)cc2)s1)c1ccccc1)c1cccnc1`: the CC50 was > 50 µM. The result for `O=C(N[C@H](C(=O)N1CCC[C@H]1c1ncc(-c2ccc(-c3ccc(-c4cnc([C@@H]5CCCN5C(=O)[C@H](NC(=O)C5CC5)c5ccccc5)s4)cc3)cc2)s1)c1ccccc1)C1CC1` reads > 50 µM. The result for `O=C(N[C@H](C(=O)N1CCC[C@H]1c1ncc(-c2ccc(-c3ccc(-c4cnc([C@@H]5CCCN5C(=O)[C@H](NC(=O)c5cccs5)c5ccccc5)s4)cc3)cc2)s1)c1ccccc1)c1cccs1` reads > 50 µM; that for `O=C(N[C@@H](C(=O)N1CCC[C@H]1c1ncc(-c2ccc(-c3ccc(-c4cnc([C@@H]5CCCN5C(=O)[C@H](NC(=O)N5CCCC5)c5ccccc5)s4)cc3)cc2)s1)c1ccccc1)N1CCCC1`, > 50 µM. The result for `O=C(N[C@H](C(=O)N1CCC[C@H]1c1ncc(-c2ccc(-c3ccc(-c4cnc([C@@H]5CCCN5C(=O)[C@H](NC(=O)C5CCCC5)c5ccccc5)s4)cc3)cc2)s1)c1ccccc1)C1CCCC1` reads > 50 µM; that for `CC(C)(C)[C@@H](NC(=O)C1CC1)C(=O)N1CCC[C@H]1c1ncc(-c2ccc(-c3ccc(-c4cnc([C@@H]5CCCN5C(=O)[C@H](NC(=O)C5CC5)C(C)(C)C)s4)cc3)cc2)s1`, > 50 µM; that for `CCC[C@@H](NC(=O)C1CC1)C(=O)N1CCC[C@H]1c1ncc(-c2ccc(-c3ccc(-c4cnc([C@@H]5CCCN5C(=O)[C@@H](CCC)NC(=O)C5CC5)s4)cc3)cc2)s1`, > 50 µM. As to `CC(C)[C@@H](NC(=O)C1CC1)C(=O)N1CCC[C@H]1c1ncc(-c2ccc(-c3ccc(-c4cnc([C@@H]5CCCN5C(=O)[C@H](NC(=O)C5CC5)C(C)C)s4)cc3)cc2)s1`, the CC50 is > 50 µM. The result for `CCCCC(=O)N[C@H](C(=O)N1CCC[C@H]1c1ncc(-c2ccc(-c3ccc(-c4cnc([C@@H]5CCCN5C(=O)[C@H](NC(=O)CCCC)c5ccccc5)s4)cc3)cc2)s1)c1ccccc1` reads > 50 µM. Regarding `O=C(N[C@@H](C(=O)N1CCC[C@H]1c1ncc(-c2ccc(-c3ccc(-c4cnc([C@@H]5CCCN5C(=O)[C@H](NC(=O)C5CC5)C5CCCCC5)s4)cc3)cc2)s1)C1CCCCC1)C1CC1`, the CC50 was > 50 µM. As for `O=C(N[C@H](C(=O)N1CCC[C@H]1c1ncc(-c2ccc(-c3ccc(-c4cnc([C@@H]5CCCN5C(=O)[C@H](NC(=O)c5cccnc5)c5ccccc5)s4)cc3)cc2)s1)c1ccccc1)c1cccnc1`, the CC50 is > 50 µM. The result for `CCC(=O)N[C@@H](C(=O)N1CCC[C@H]1c1ncc(-c2ccc(-c3ccc(-c4cnc([C@@H]5CCCN5C(=O)[C@H](NC(=O)CC)c5ccccc5)s4)cc3)cc2)s1)c1ccccc1` reads > 50 µM; that for `O=C(N[C@H](C(=O)N1CCC[C@H]1c1ncc(-c2ccc(-c3ccc(-c4cnc([C@@H]5CCCN5C(=O)[C@H](NC(=O)c5ccoc5)c5ccccc5)s4)cc3)cc2)s1)c1ccccc1)c1ccoc1`, > 50 µM. For `O=C(N[C@@H](C(=O)N1CCC[C@H]1c1ncc(-c2ccc(-c3ccc(-c4cnc([C@@H]5CCCN5C(=O)[C@H](NC(=O)c5ccsc5)c5ccccc5)s4)cc3)cc2)s1)c1ccccc1)c1ccsc1`, the CC50 was > 50 µM.

For the compound `CCN(CC)CCC(=O)N[C@@H](C(=O)N1CCC[C@H]1c1ncc(-c2ccc(-c3ccc(-c4cnc([C@@H]5CCCN5C(=O)[C@H](NC(=O)CCN(CC)CC)c5ccccc5)s4)cc3)cc2)s1)c1ccccc1`, the half-maximal cytotoxic concentration (CC50) was > 50 µM. The result for `CCCCC(=O)N[C@@H](C(=O)N1CCC[C@H]1c1ncc(-c2ccc(-c3ccc(-c4cnc([C@@H]5CCCN5C(=O)[C@H](NC(=O)CCCC)c5ccccc5)s4)cc3)cc2)s1)c1ccccc1` reads > 50 µM; that for `O=C(CCN1CCOCC1)N[C@H](C(=O)N1CCC[C@H]1c1ncc(-c2ccc(-c3ccc(-c4cnc([C@@H]5CCCN5C(=O)[C@H](NC(=O)CCN5CCOCC5)c5ccccc5)s4)cc3)cc2)s1)c1ccccc1`, > 50 µM. Then `O=C(N[C@H](C(=O)N1CCC[C@H]1c1ncc(-c2ccc(-c3ccc(-c4cnc([C@@H]5CCCN5C(=O)[C@H](NC(=O)c5ccncc5)c5ccccc5)s4)cc3)cc2)s1)c1ccccc1)c1ccncc1`, with > 50 µM; and `O=C(N[C@@H](C(=O)N1CCC[C@H]1c1ncc(-c2ccc(-c3ccc(-c4cnc([C@@H]5CCCN5C(=O)[C@H](NC(=O)N5CCCCC5)c5ccccc5)s4)cc3)cc2)s1)c1ccccc1)N1CCCCC1`, with > 50 µM.

One may read the CC50 as the concentration giving 50% cytotoxicity.
